Compound activity: PubChem, The Scripps Research Institute Molecular Screening Center
GalR3 antagonist = GalR3 antagonists in HEK293 cells, primary screen, cell-based, fluorescence readout; Galanin receptor type 3 (Homo sapiens), O60755; HEK293 GalR3-CNG cAMP membrane potential fluorescence; galR3 body fused to GalR1 C-terminus; inhibition, % at 3 µM; actives 0.44% (n = 360,000); AID 651719, 2012;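 active = inhibition above the screen-wide average plus 3 SD, cut at about 13% in these data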;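 note: forskolin and galanin both at EC90 stimulate the cells; cAMP rise reported by CNG channel membrane potential dye signal; 0% = forskolin plus galanin with DMSO and 100% = forskolin alone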
Target sequence (O60755 1-299 limits assumed): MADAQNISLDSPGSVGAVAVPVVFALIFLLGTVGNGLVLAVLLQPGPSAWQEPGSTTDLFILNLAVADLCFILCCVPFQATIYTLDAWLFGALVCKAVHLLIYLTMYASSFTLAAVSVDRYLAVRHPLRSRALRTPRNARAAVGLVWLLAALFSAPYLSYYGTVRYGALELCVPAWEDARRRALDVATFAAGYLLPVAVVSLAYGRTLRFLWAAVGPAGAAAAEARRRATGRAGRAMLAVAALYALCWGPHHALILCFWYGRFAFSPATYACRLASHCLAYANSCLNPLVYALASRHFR
OX1R antag-1 = antagonists of human orexin 1 receptor (OX1R) | inhibition, % at 6.6 µM | AID 485270, 2010 | Orexin/Hypocretin receptor type 1 (Homo sapiens), O43613 | OX1R-expressing cells, FRET antagonist read-out | actives 1.8% (n = 330,000); in the data active = inhibition mostly above about 38%, no sharp cut-off; inactive = mostly below about 40%;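 note: 0% = agonist challenge alone and 100% = reference antagonist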
TAAR1 antag = human TAAR1 antagonists, primary screen, Fluo-8 calcium fluorescence, CHO RD-HGA16 cells; antagonist; actives 1.5% (n = 360,000); AID 624466, 2012; Trace amine-associated receptor 1 (Homo sapiens), Q96RJ0; inhibition, % at 3 µM;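 active = inhibition above a per-plate cutoff, the mean inhibition of test compounds on that plate plus 3 SD, cut at about 49% in these data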;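 note: 0% = DMSO plus EC80 beta-PEA response and 100% = DMSO alone without agonist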
Target sequence (Q96RJ0 whole entry, looked up): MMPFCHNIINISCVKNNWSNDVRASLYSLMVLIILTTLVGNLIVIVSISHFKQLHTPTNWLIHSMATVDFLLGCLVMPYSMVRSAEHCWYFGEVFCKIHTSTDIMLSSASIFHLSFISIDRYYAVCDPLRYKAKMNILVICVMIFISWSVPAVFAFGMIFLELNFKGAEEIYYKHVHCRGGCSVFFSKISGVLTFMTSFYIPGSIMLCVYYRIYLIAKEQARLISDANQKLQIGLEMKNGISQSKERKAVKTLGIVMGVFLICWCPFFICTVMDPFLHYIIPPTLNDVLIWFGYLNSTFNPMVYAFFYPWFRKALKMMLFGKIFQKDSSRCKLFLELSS
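test system = CHO RD-HGA16 cells bearing hTAAR1 | replication = singlicate | controls = DMSO-only wells and EC80 β-PEA-stimulated wells | reagent = EC80 β-phenethylamine stimulus | read-out basis = percent inhibition of PEA-evoked calcium signal, max/basal emission ratio | schedule = seeding 17-24 h prior, 75-min 37 °C, 30-min RT dye loading | signal = kinetic Fluo-8 calcium fluorescence measurement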
OX1R antag-2 = OX1R (HCRTR1) antagonists, primary screen, fluorescence, CHO/OX1R cells, Fluo-8 calcium, orexin A. Fluo-8 calcium fluorescence. inhibition, % at 5 µM. actives 0.43% (n = 330,000). AID 434989, 2010;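 active = inhibition above its plate's threshold, mean inhibition of all tested compounds on the plate plus 3 SD, cut at about 37% in these data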;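 note: 0% = orexin A challenge wells and 100% = SB-334867-A antagonist wells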
CHO parental Ca = ATP-evoked calcium signal inhibitors, parental CHO, primary screen, counter-screen for OX1R antagonist project, cell-based, fluorescence, Fluo-8 calcium dye; actives 0.63% (n = 330,000); AID 463079, 2010; inhibition, % at 5.6 µM; parental CHO-K1, ATP-induced calcium, Fluo-8 fluorescence;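 active = inhibition above that plate's mean sample inhibition plus 3 SD, cut at about 26% in these data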;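 note: 0% = ATP-challenged DMSO wells and 100% = DMSO wells without ATP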
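Material – parental CHO cells · Reagent – ATP stimulus · Compound – single nominal dose of 5.6 µM per compound · Detection – Fluo-8 fluorescence · Read-out basis – percent inhibition of calcium signal · Controls – ATP-challenged DMSO wells low, unchallenged DMSO wells high · Repeats – no replicates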
TAAR1 ag = human TAAR1 agonists, primary screen, Fluo-8 calcium fluorescence, CHO RD-HGA16 cells; Trace amine-associated receptor 1 (Homo sapiens), Q96RJ0; vehicle wells 0%, saturating PEA agonist 100%; activation, % at 3 µM; actives 0.99% (n = 360,000); AID 624467, 2012;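 active = activation above the mean activation of all test compounds in the run plus 3 SD, cut at about 38% in these data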
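Assay system – CHO-derived RD-HGA16 cells with stable Gα16 and human TAAR1 · Compound dosing – one-point dosing at 3 µM (nominal) · Incubation – 17-24 h seeding, 75 min 37 °C dye, 30 min RT · Measured by – kinetic Fluo-8 calcium fluorescence · Control set – DMSO vehicle as 0%, PEA at EC100 as 100% · Repeats – single well for each compound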
* = called active by the depositor; . = no result shown. A selection: hits, their analogues and other compounds. The true share with any hit is near 4.2%.

SMILES	GalR3 antagonist	OX1R antag-1	TAAR1 antag	OX1R antag-2	CHO parental Ca	TAAR1 ag
CCOc1ccc(-c2n[nH]c(C)c2Oc2ccccc2OC)c(O)c1	0	5	12	6	6	2
CC(=O)Nc1ccccc1Nc1cc(C#N)c(C#N)cc1[N+](=O)[O-]	-6	58*	9	-17	1	8
O=C1NC2c3c(Cl)sc(Cl)c3C(=O)C2O1 (stereo unspecified)	-5	.	-3	.	.	0
CN1C[C@@H]2C(c3ccccc3)C3(c4cccnc4)CC2(C3)[C@H]1c1ccccc1 (stereo partly specified)	-6	23	-7	-24	-21	1
c1ccc2c(C[C@@H]3CNCCN3CC3CCCCC3)cccc2c1	3	8	-1	-19	3	41*
NC1=NC(=O)/C(=C\c2cc([N+](=O)[O-])ccc2Cl)S1	-2	49*	5	-14	4	5
CCOc1ccc(/C=N/NC(=O)C2(O)c3ccccc3-c3ccccc32)cc1	-4	27	-13	-20	-19	2
CN(C)/N=C1\C(=O)N(CN2CCN(c3ccccc3)CC2)c2ccccc21	-3	11	-16	-4	3	15
N#C/C=C/N1CCN(C(=O)c2ccco2)CC1	0	-1	-34	11	-6	41*
CCN=C1NC(c2cccc(Cl)c2)C(C(=O)OC)=C(C)N1Cc1ccc(C(F)(F)F)cc1 (stereo unspecified)	-8	.	41	.	.	28
CCN(CC)c1ccc(-c2sc(Nc3ccccc3)n[n+]2-c2ccc(F)cc2)cc1	4	15	24	-11	-11	49*
O=C(OCCOCCN=C1NS(=O)(=O)c2ccccc21)C1CC(=O)N(c2ccccc2)C1 (stereo unspecified)	-3	20	4	0	-10	20
CC(C)COc1ccc(-c2nn(-c3ccccc3)cc2C(=O)Nc2nccs2)cc1	-3	6	73*	26	39*	11
CCOC(=O)C[N+](CC)(CC)CC#Cc1ccccc1	-2	15	1	1	4	3
O=c1c(-c2cccnc2)nc2ccccc2n1C(CCc1ccccc1)c1nc2ccccc2[nH]1 (stereo unspecified)	-5	.	-41	.	.	-1
Cc1ccc(S(=O)(=O)NNC(=O)Nc2ccc(Cl)c(Cl)c2)cc1	-7	194*	2	-7	22	3
CCOC(=O)c1c(C)[nH]c(C(=O)CN2C(=O)NC3(CCCC3)C2=O)c1C	-3	8	-29	-20	-23	3
CCCCc1ccc(/C(C)=N/Nc2cc(N3CCOCC3)nc(C)n2)cc1	3	6	-11	-33	-12	1
CC1Cc2ccccc2N1CC(=O)NC(=O)NC1CCCC1 (stereo unspecified)	-6	30	-1	-18	-6	1
O=C(CN1C(=O)C2CCCCC2C1=O)Nc1ccccc1N1CCCC1 (stereo unspecified)	-2	0	-28	-26	-36	4
Cc1ccc(C(=O)N(CC(=O)Nc2sc(C)c(C)c2C(N)=O)C2CCCC2)cc1	-8	24	51*	-31	-8	11
Cc1cccn2c(=O)c3cc(C(=O)NCc4cccnc4)c(=N)n(CC4CCCO4)c3nc12 (stereo unspecified)	-5	70*	-8	-19	-3	-2
Nc1n[nH]c(-c2ccc([N+](=O)[O-])cc2[N+](=O)[O-])n1	-6	67*	-7	-7	1	2
Cn1nc(OC(=O)Nc2ccc(Cl)cc2)cc1C(F)(F)F	.	20	.	9	38*	.
CSc1nc(C)cc(OCC(=O)N/N=C/c2ccccc2O)n1	-2	15	5	-13	-6	11
SMILES	GalR3 antagonist	OX1R antag-1	TAAR1 antag	OX1R antag-2	CHO parental Ca	TAAR1 ag
Nc1ncc(Br)cc1S(=O)(=O)Nc1cc(C(F)(F)F)cc(C(F)(F)F)c1	-6	85*	-28	25	25	4
Cc1ccc(NC(=O)c2cnc(N3CCN(c4ccccn4)CC3)c3ccccc23)c(Br)c1	-4	19	72*	-2	-5	10
N#CC1(NC(=O)CN2C(=O)c3ccc([N+](=O)[O-])cc3C2=O)CCCCC1	-3	53*	-2	-13	-8	3
CSc1nc2c(c(=O)[nH]1)C(c1ccccc1Cl)CC(=O)N2 (stereo unspecified)	-4	13	1	-24	-7	1
O=C(NCc1ccc2c(c1)OCO2)c1cccc(N2CCCC2=O)c1	-1	9	5	-12	-4	4
O=C(NCc1ccco1)c1nnc(Cc2ccc(Cl)cc2)o1	2	6	-20	-21	-14	-2
O=S(=O)(Nc1ccc2c(c1)nc1n2CCOC1)c1ccccc1	-8	1	-13	-2	0	5
COC(=O)c1cn(NC(=O)Cc2cccc(C(F)(F)F)c2)c(=O)c2ccccc12	-3	76*	-20	-8	2	3
O=C(NC1CCCCCCC1O)c1ccccc1 (stereo unspecified)	-6	.	-7	.	.	0
CC(NC(=O)Cn1nc(-c2ccccc2)c2ccccc2c1=O)c1ccccc1 (stereo unspecified)	-7	26	-6	-29	-16	23
O=C1N/C(=N/Nc2ccccc2)S/C1=C\c1ccccc1	1	22	-4	-10	-11	4
CCN(CCO)Cc1csc2ccccc12	2	10	-5	-20	-8	4
COc1ccc(/C=N/NC(=O)c2cc3c(OC)ccc(OC)c3[nH]2)cc1O	3	62*	4	-9	-14	6
O=c1[nH]c2ccccc2nc1-c1c[nH]c2ccccc12	-12	62*	12	22	-19	-1
N#CC1=C(N)SC(N)=C(C#N)C1Cc1ccccc1	-1	39*	38	36	5	43*
CCC(=O)N(C)/C=C1\Sc2ccccc2C1=O	2	-2	-3	-13	-5	3
CC(C)C[C@H]1CN=C(Nc2ccccc2)N1CCCCc1ccccc1	-8	5	-4	-13	-15	42*
Cc1cc(C)cc(Nc2ccc3nonc3c2[N+](=O)[O-])c1	-1	31	-3	-11	-4	-3
